Laboratory results: ChEMBL document CHEMBL1649563, “Nukacin ISK-1, a bacteriostatic lantibiotic” (2009)
Values after ≈ are worked out from the molar mass of the structure shown. Active and inactive are the calls of the source. The rule behind the calls is not given here.

Columns and labels:
Lactobacillus sakei [1] = experiment: Antibacterial activity against Lactobacillus sakei JCM 1157; type: functional; settings: Latilactobacillus sakei
How it was run: (§1)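 Spot-on-lawn method against each indicator strain, giving MIC. Activity determined at least twice per lantibiotic.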

Bacillus subtilis [2] = experiment: Antibacterial activity against Bacillus subtilis JCM 1465 assessed as detachment of plasma membrane from cell wall by microscopy; type: functional, organism-based
How it was run: (§2)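 B. subtilis JCM 1465T treated at 10× MIC for 90 min against an untreated control, then prepared for transmission electron microscopy. Longitudinal and cross sections examined.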

Bacillus subtilis [3] = experiment: Antibacterial activity against Bacillus subtilis JCM 1465 assessed as induction of pore formation-associated efflux of K+ ion by fluorescence assay; type: functional, organism-based
How it was run: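 K+ efflux from B. subtilis JCM 1465T cells exposed to lantibiotic at 10× MIC, measured with potassium-binding benzofuran isophthalate-AM (PBFI). Expressed relative to total K+ released after adding 1 μM nisin (100%). Run twice.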

Enterococcus faecalis = experiment: Antibacterial activity against Enterococcus faecalis TUA 1344L; type: functional; how it was run: as §1
Staphylococcus carnosus = experiment: Antibacterial activity against Staphylococcus carnosus TM300; type: functional; how it was run: as §1
[4] = tested on: Lactiplantibacillus plantarum; experiment: Antibacterial activity against Lactobacillus plantarum ATCC 14617; type: functional; settings: ATCC 14917, in the assay text read “ATCC 14917” for “ATCC 14617”; how it was run: as §1
Lactococcus lactis = experiment: Antibacterial activity against Lactococcus lactis ATCC 19435; type: functional; how it was run: as §1
Bacillus subtilis [5] = experiment: Antibacterial activity against Bacillus subtilis JCM 1465 assessed as induction of pore formation-associated efflux of ATP by fluorescence assay; type: functional, organism-based
How it was run: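 ATP efflux from B. subtilis JCM 1465T cells treated with lantibiotic at 10× MIC, detected with a Lucifer-HS ATP detection kit. Run twice, representative data shown.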

Bacillus subtilis [6] = experiment: Antibacterial activity against Bacillus subtilis JCM 1465; type: functional; how it was run: as §1
Listeria innocua = experiment: Antibacterial activity against Listeria innocua ATCC 33090; type: functional; how it was run: as §1
Micrococcus luteus = experiment: Antibacterial activity against Micrococcus luteus IFO 12708; type: functional; how it was run: as §1
Cell membrane = experiment: Binding affinity to cell membrane of Bacillus subtilis JCM 1465 assessed as dissipation of nisin A-induced membrane potential
Bacillus subtilis [7] = experiment: Antibacterial activity against Bacillus subtilis JCM 1465 assessed as decrease in bacterial cell wall thickness by microscopy; type: functional, organism-based; how it was run: as §2
Lactobacillus sakei [8] = experiment: Bacteriostatic against Lactobacillus sakei JCM 1157 assessed as decrease in cell viability after 24 hrs by turbidity assay; type: functional; settings: Latilactobacillus sakei
Lactobacillus sakei [9] = experiment: Bacteriostatic against Lactobacillus sakei JCM 1157 assessed as lysis of cell after 24 hrs by spectrophotometry; type: functional; settings: Latilactobacillus sakei
Bacillus subtilis [10] = experiment: Antibacterial activity against Bacillus subtilis JCM 1465 assessed as single arrangement of initial stage of septal orientation by microscopy; type: functional, organism-based; how it was run: as §2
Bacillus subtilis [11] = experiment: Antibacterial activity against Bacillus subtilis JCM 1465 assessed as dissipation of membrane potential by fluorescence assay; type: functional, organism-based

MIC (Lactobacillus sakei [1]) [µM] | MIC (Enterococcus faecalis) [µM] | MIC (Staphylococcus carnosus) [µM] | MIC (Lactococcus lactis) [µM] | MIC (Bacillus subtilis [6]) [µM] | MIC (Listeria innocua) [µM] | MIC (Micrococcus luteus) [µM] | Activity (Cell membrane) | Compound | Activity (Bacillus subtilis [2]) | Activity (Bacillus subtilis [3]) | MIC [4] [µM] | Activity (Bacillus subtilis [5]) | Activity (Bacillus subtilis [7]) | Activity (Lactobacillus sakei [8]) | Activity (Lactobacillus sakei [9]) | Activity (Bacillus subtilis [10]) | Activity (Bacillus subtilis [11])
0.008 (≈ 0.0277 µg/mL) | 0.26 (≈ 0.902 µg/mL) | 0.016 (≈ 0.0555 µg/mL) | 0.065 (≈ 0.225 µg/mL) | 0.008 (≈ 0.0277 µg/mL) | 0.065 (≈ 0.225 µg/mL) | 0.032 (≈ 0.111 µg/mL) | Active | C=C(NC(=O)[C@@H](NC(=O)[C@H](Cc1cnc[nH]1)NC(=O)[C@@H](NC(=O)[C@H](CO)NC(=O)[C@@H]1CSC(C)[C@@H]2NC(=O)[C@H](C)NC(=O)[C@@H](NC(=O)N(CCCCN)C(=O)[C@H](CCCCN)NC(=O)[C@@H](CCSC)NC(=O)[C@H](CC(N)=O)NC(=O)[C@@H]3CSC(C)[C@H](NC(=O)[C@H](CCCCN)NC(=O)[C@@H]4CSC(C)[C@H](NC(=O)[C@@H]5CSC[C@H](NC(=O)/C(=C/C)NC(=O)[C@@H](N)[C@@H](C)CC)C(=O)N[C@@H](CC(C)C)C(=O)NC(=C)C(=O)N[C@@H](CC(C)C)C(=O)N5)C(=O)N5CCC[C@H]5C(=O)NCC(=O)N4)C(=O)NCC(=O)N[C@@H](C)C(=O)N[C@@H](CC(C)C)C(=O)N[C@H](CCSC)C(=O)NCC(=O)N3)C(C)SC[C@H](NC2=O)C(=O)N[C@@H](Cc2cnc[nH]2)C(=O)N1)[C@@H](C)CC)C(C)C)C(=O)N[C@@H](CCCCN)C(=O)O (stereo partly specified) | Active | Active | 1.04 (≈ 3.61 µg/mL) | Active | – | – | – | – | –
0.26 (≈ 0.769 µg/mL) | 4.16 (≈ 12.3 µg/mL) | 0.26 (≈ 0.769 µg/mL) | 0.52 (≈ 1.54 µg/mL) | 0.26 (≈ 0.769 µg/mL) | 16.6 (≈ 49.2 µg/mL) | 2.08 (≈ 6.16 µg/mL) | – | C/C=C1\NC(=O)[C@H](Cc2ccccc2)NC(=O)[C@H](C(C)C)NC(=O)[C@H](Cc2ccccc2)NC(=O)[C@H](CCC(N)=O)NC(=O)[C@H](Cc2ccccc2)NC(=O)[C@@H]2CSC[C@@H](C(=O)N[C@@H](CO)C(=O)O)NC(=O)[C@H](CSC[C@@H]3NC(=O)[C@H](C(C)C)NC(=O)[C@@H](NC(=O)[C@@H]4CCCN4C(=O)[C@@H](NC(=O)[C@@H](NC(=O)CNC(=O)[C@H](CO)NC(=O)[C@H](CCCCN)NC(=O)[C@H](CCCCN)NC(=O)[C@@H](N)CCCCN)C(C)C)[C@@H](C)CC)[C@H](C)SC[C@H](NC(=O)[C@H](CC(=O)O)NC(=O)[C@H](Cc4cnc[nH]4)NC3=O)C(=O)N[C@@H](Cc3cnc[nH]3)C(=O)N[C@@H](CCSC)C(=O)N[C@@H](CC(N)=O)C(=O)N2)NC1=O | – | inactive | – | inactive | Active | Active | Active | Active | inactive
